Assay [1] has as its target T1, Serine/threonine-protein kinase ULK1 (Homo sapiens) (UniProt O75385).
T1 sequence (whole entry): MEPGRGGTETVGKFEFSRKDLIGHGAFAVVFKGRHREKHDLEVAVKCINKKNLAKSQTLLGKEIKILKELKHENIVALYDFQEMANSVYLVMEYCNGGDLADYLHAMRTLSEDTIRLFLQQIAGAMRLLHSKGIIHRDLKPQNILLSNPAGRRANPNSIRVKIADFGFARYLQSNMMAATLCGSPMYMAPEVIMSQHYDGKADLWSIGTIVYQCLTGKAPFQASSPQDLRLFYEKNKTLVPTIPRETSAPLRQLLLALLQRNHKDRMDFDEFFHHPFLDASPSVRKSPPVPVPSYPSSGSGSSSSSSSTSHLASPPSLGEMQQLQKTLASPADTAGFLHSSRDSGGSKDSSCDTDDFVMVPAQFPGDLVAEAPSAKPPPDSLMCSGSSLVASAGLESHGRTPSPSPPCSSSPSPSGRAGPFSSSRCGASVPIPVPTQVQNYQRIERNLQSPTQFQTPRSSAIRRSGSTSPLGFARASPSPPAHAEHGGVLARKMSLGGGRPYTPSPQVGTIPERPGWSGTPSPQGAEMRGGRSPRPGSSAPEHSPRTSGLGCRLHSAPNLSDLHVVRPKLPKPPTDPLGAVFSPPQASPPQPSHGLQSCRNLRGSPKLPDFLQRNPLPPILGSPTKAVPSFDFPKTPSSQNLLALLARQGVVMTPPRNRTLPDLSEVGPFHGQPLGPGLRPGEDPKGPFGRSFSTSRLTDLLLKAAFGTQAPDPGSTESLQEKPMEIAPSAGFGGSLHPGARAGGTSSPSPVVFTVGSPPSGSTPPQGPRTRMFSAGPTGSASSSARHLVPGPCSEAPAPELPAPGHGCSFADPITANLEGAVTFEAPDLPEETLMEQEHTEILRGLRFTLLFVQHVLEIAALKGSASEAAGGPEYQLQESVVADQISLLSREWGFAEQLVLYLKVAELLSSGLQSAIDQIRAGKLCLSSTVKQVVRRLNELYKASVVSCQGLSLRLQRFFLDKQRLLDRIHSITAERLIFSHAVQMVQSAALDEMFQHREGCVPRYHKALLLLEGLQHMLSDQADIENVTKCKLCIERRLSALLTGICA
Kind of assay: Inhibition of ULK1 mediated autophagy in human A549 cells transfected with GFP-mRFP-LC3 assessed as increase in LC3 puncta measured after 6 hrs by fluorescence microscopic analysis. The class given is cell-based. In a few lines:
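A549 cells were transfected with GFP/mRFP-LC3 for 6 h. Transfected cells were used 24 h later, and LC3 puncta were examined by fluorescence microscopy.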

For assay [2], the target named is T1, Serine/threonine-protein kinase ULK1 (Homo sapiens). The assay can be described thus: Inhibition of ULK1 mediated autophagy in human A549 cells assessed as reduction in conversion of LC3 1 to LC3-2 at 2 to 8 uM measured after 1 hrs by Western blot analysis. Format: cell-based. The settings on record: dose 2-8 µM. In short, it runs like this:
(§1)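 Treated A549 cells, adherent and floating, were collected and lysed in RIPA buffer with protease and phosphatase inhibitors. Lysates were spun at 12,000 g, 4 °C, 15 min, and protein measured by BCA. Proteins were run on SDS-PAGE and moved to nitrocellulose, blocked 1 h in TBST with 5% skim milk, and probed overnight at 4 °C with primary antibodies. HRP secondary antibody was applied 1 h at room temperature, with ECL detection.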

The subject of assay [3] is A549. Kind of assay: Induction of apoptosis in human A549 cells assessed as reduction in Bcl2 protein expression at 2 to 8 uM by Western blot analysis. Format: functional, cell-based. The settings on record: dose 2-8 µM. In a few lines: as §1
For orientation: A western blot detects proteins with antibodies after separation by electrophoresis.

Assay [4] concerns the target T1, Serine/threonine-protein kinase ULK1 (Homo sapiens). Kind of assay: Inhibition of human ULK1 in human A549 cells under normal condition assessed as decrease in phosphorylated-Beclin 1(ser15) level by immunoblotting analysis. The class given is cell-based. In short, it runs like this: as §1
Assay [5] has the same target. The assay can be described thus: Inhibition of ULK1 mediated autophagy in human A549 cells assessed as p62 degradation at 2 to 8 uM measured after 1 hrs by Western blot analysis. Format: cell-based. As to conditions: dose 2-8 µM. In a few lines:
as §1

Assay [6] shares this target. Kind of assay: Inhibition of human ULK1 in human A549 cells under nutrient starvation condition assessed as decrease in phosphorylated-Beclin 1(ser15) level by immunoblotting analysis. Format: cell-based. In a few lines:
as §1

Assay [7] has the same target. Kind of assay: Inhibition of recombinant human ULK1 at 10 uM preincubated for 60 mins followed by substrate addition and measured after 30 mins by ADP-glo assay. The settings on record: time 90.0 min. In short, it runs like this: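 Recombinant ULK1 activity was measured by ADP-Glo luminescence of ADP formed, in 40 mM Tris pH 7.5, 20 mM MgCl₂, 0.1 mg/ml BSA and […]. After the kinase reaction, plates were mixed 2 min and held 40 min at room temperature. Detection reagent was then added for 30 min at room temperature before luminescence was read.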
(ADP-Glo turns the ADP formed in a reaction into a luminescent signal.)

Assay [8] concerns A549. Kind of assay: Antiproliferative activity against human A549 cells assessed as reduction in cell viability after 24 hrs by MTT assay. Format: functional, cell-based. The settings on record: A549, 24 h. In short, it runs like this:
(§2)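 Cells seeded at 5.5 × 10⁴ cells/mL in 96-well plates and grown 24 h before exposure to graded compound concentrations. Viability read by MTT after 24 h. A549, MCF-7 and MDA-MB-468 were kept in DMEM with 10% FBS under 5% CO₂; HL60 and U937 in RPMI 1640 with 10% FBS. IC50 taken as mean of triplicate tests.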
In general terms: Formazan colour is commonly taken as a measure of viable cells.

The target of assay [9] is T1, Serine/threonine-protein kinase ULK1 (Homo sapiens). Kind of assay: Inhibition of human ULK1 in human A549 cells under nutrient starvation condition assessed as decrease in phosphorylated- Atg13 (ser318) level by immunoblotting analysis. The class given is cell-based. In a few lines:
as §1

The test system of assay [10] is A549. Kind of assay: Induction of apoptosis in human A549 cells assessed as increase in caspase 3 protein expression at 2 to 8 uM by Western blot analysis. The class given is functional, cell-based. As to conditions: dose 2-8 µM. In a few lines: as §1
Assay [11] concerns A549. The assay can be described thus: Induction of apoptosis in human A549 cells assessed as increase in Bax protein expression at 2 to 8 uM by Western blot analysis. Format: functional, cell-based. The settings on record: dose 2-8 µM. In short, it runs like this: as §1
Another assay relates to U-937. Kind of assay: Antiproliferative activity against human U937 cells assessed as reduction in cell viability after 24 hrs by MTT assay. Format: functional, cell-based. As to conditions: U-937, 24 h. In a few lines: as §2
A further assay concerns MDA-MB-468. Kind of assay: Antiproliferative activity against human MDA-MB-468 cells assessed as reduction in cell viability after 24 hrs by MTT assay. Format: functional, cell-based. As to conditions: MDA-MB-468, 24 h. In short, it runs like this:
as §2

The next assay deals with HL-60. The assay can be described thus: Antiproliferative activity against human HL60 cells assessed as reduction in cell viability after 24 hrs by MTT assay. Format: functional, cell-based. The settings on record: HL-60, 24 h. In short, it runs like this:
as §2

Another assay concerns MCF7. Kind of assay: Antiproliferative activity against human MCF-7 cells assessed as reduction in cell viability after 24 hrs by MTT assay. The class given is functional, cell-based. As to conditions: MCF7, 24 h. In short, it runs like this: as §2
For assay [12], the system named is A549. Kind of assay: Induction of apoptosis in human A549 cells assessed as morphological changes upto 8 uM incubated for 24 hrs in dark by Hoechst 33258 staining based fluorescence microscopy. As to conditions: dose microM <=8, time 24.0 hrs.
For assay [13], the target named is T1, Serine/threonine-protein kinase ULK1 (Homo sapiens). The assay can be described thus: Inhibition of ULK1 mediated autophagy in human A549 cells assessed as decrease in beclin1 level at 2 to 8 uM measured after 1 hrs by Western blot analysis. The class given is cell-based. The settings on record: dose 2-8 µM. In a few lines:
as §1

The target is the same in assay [14]. The assay can be described thus: Inhibition of human ULK1 in human A549 cells under normal condition assessed as decrease in phosphorylated-Atg13 (ser318) level by immunoblotting analysis. Format: cell-based. In a few lines:
as §1

Assay [15] shares this target. The assay can be described thus: Induction of downregulation of ULK1-mediated autophagy in human A549 cells assessed as phosphorylation at Ser317 preincubated for 24 hrs by Western blot analysis. The class given is cell-based. As to conditions: dose microM <=8, time 24.0 hrs. In a few lines:
as §1

Activity calls are given as the source filed them. No cut-off for these calls is given here.

With `COc1cc(Nc2ncc(Br)c(Oc3ccc([N+](=O)[O-])cc3F)n2)cc(OC)c1OC`, the outcome (in [1]; in the assay with A549 [3]; in assay [5]; with A549 [10]; with A549 [11]; in assay [14]) was Active. Further, the inhibition entry in [2], in [4], in assay [6], in [9] and in [13] was “Active” each time. Besides, the inhibition (in general, the change of the read-out against control, counted positive when it falls) in [7] stood at 99.2%. Further, the IC50 (commonly the point on the concentration scale where inhibition reaches its midpoint) in the assay on A549 [8] is 1940 nM; with U-937, 12.9 µM; in the assay on MDA-MB-468, 16.8 µM; in the assay on HL-60, 10.9 µM; in the assay with MCF7, 19.6 µM. The Activity result (in the assay on A549 [12]; in assay [15]) was “Dose-dependent effect” each time.
